Laboratory results published in ChEMBL document CHEMBL1156948, “Statistical molecular design of a focused salicylidene acylhydrazide library and multivariate QSAR of inhibition of type III secretion in the Gram-negative bacterium Yersinia” (Bioorg Med Chem, 2010).
Active and inactive are the calls of the source.

Test system: Yersinia pseudotuberculosis YPIII
Test: Inhibition of T3S in Yersinia pseudotuberculosis YPIII expressing yopE-luxAB at 1.56 uM after 3 hrs by luciferase reporter gene assay
Conditions: not given
Outline: (§1)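 Strain YPIII pIB102 (yopE-luxAB) grown overnight at room temperature in BHI with 5 mM EGTA and 20 mM MgCl2 (calcium depletion), adjusted to OD600 0.088–0.095. Compound added from DMSO at 1.56–200 µM final (eight concentrations). Shaken 1 h at room temperature, then 2 h at 37 °C. Decanal added and light emission read immediately. Triplicates, repeated at least three times.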

SMILES | inhibition
O=C(N/N=C/c1cc(Br)ccc1O)c1ccncc1 | -8%
O=C(N/N=C/c1cc(I)cc(I)c1O)c1cc(Cl)cc(Cl)c1 | 0%
COc1ccc(Br)c(/C=N/NC(=O)c2snnc2C)c1O | -5%
COc1cccc(C(=O)N/N=C/c2cccc(F)c2O)c1 | -2%
COc1cc(C(=O)N/N=C/c2ccc(O)c(O)c2O)cc(OC)c1OC | -10%

Test system: Yersinia pseudotuberculosis YPIII
Test: Inhibition of T3S in Yersinia pseudotuberculosis YPIII expressing yopE-luxAB at 12.5 uM after 3 hrs by luciferase reporter gene assay
Conditions: not given
Outline: as §1

SMILES | inhibition
O=C(N/N=C/c1cc(Br)ccc1O)c1ccncc1 | 24%
O=C(N/N=C/c1cc(I)cc(I)c1O)c1cc(Cl)cc(Cl)c1 | 17%
COc1ccc(Br)c(/C=N/NC(=O)c2snnc2C)c1O | 21%
COc1cccc(C(=O)N/N=C/c2cccc(F)c2O)c1 | 11%
COc1cc(C(=O)N/N=C/c2ccc(O)c(O)c2O)cc(OC)c1OC | 19%

Test system: Yersinia pseudotuberculosis YPIII
Test: Inhibition of T3S in Yersinia pseudotuberculosis YPIII expressing yopE-luxAB at 6.25 uM after 3 hrs by luciferase reporter gene assay
Conditions: not given
Outline: as §1

SMILES | inhibition
O=C(N/N=C/c1cc(Br)ccc1O)c1ccncc1 | 13%
O=C(N/N=C/c1cc(I)cc(I)c1O)c1cc(Cl)cc(Cl)c1 | 15%
COc1ccc(Br)c(/C=N/NC(=O)c2snnc2C)c1O | 19%
COc1cccc(C(=O)N/N=C/c2cccc(F)c2O)c1 | 9%
COc1cc(C(=O)N/N=C/c2ccc(O)c(O)c2O)cc(OC)c1OC | 14%

Test system: Escherichia coli
Test: Antibacterial activity against Enterotoxigenic Escherichia coli infected in mouse J774 cells assessed as inhibition of bacteria-induced cell death at 25 to 100 uM after 14 hrs using calcein AM staining by fluorescence microscopy
Assay type: functional, organism-based
Conditions: not given
Outline: (§2)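 J774A macrophages (4×10⁴/well, DMEM with 10% FCS, gentamicin 3 µg/mL, 24 h at 37 °C, 5% CO2) washed with PBS, then given fresh DMEM with compound plus bacteria (OD600 0.002), final 25, 50, 100 µM, DMSO below 0.5%. ETEC grown overnight in LB at 37 °C, diluted and grown 3 h. 14 h at 37 °C, 5% CO2; CalceinAM 40 min, fluorescence 485/535 nm, confirmed by microscopy; uninfected cells = 100% viability; gentamicin 5 µg/mL rescue control.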

SMILES | inhibition
COc1cccc(C(=O)N/N=C/c2cccc(F)c2O)c1 | inactive

Test system: Yersinia pseudotuberculosis YPIII
Test: Inhibition of T3S in Yersinia pseudotuberculosis YPIII expressing yopE-luxAB at 100 uM after 3 hrs by luciferase reporter gene assay
Conditions: not given
Outline: as §1

SMILES | inhibition
O=C(N/N=C/c1cc(Br)ccc1O)c1ccncc1 | 95%
O=C(N/N=C/c1cc(I)cc(I)c1O)c1cc(Cl)cc(Cl)c1 | 21%
COc1ccc(Br)c(/C=N/NC(=O)c2snnc2C)c1O | 71%
COc1cccc(C(=O)N/N=C/c2cccc(F)c2O)c1 | 58%
COc1cc(C(=O)N/N=C/c2ccc(O)c(O)c2O)cc(OC)c1OC | 58%

Test system: Escherichia coli
Test: Antibacterial activity against Escherichia coli DH5[alpha] at 100 uM after 23 hrs by broth dilution assay
Assay type: functional, organism-based
Conditions: not given
Outline: (§3)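 Overnight LB culture of E. coli DH5α grown at 37 °C, diluted to OD600 0.1 in LB with 2.5 mM CaCl2; compound added from DMSO stock to final 50 or 100 µM. Incubated at 37 °C with absorbance at 595 nm followed over 23 h.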

SMILES | Activity
O=C(N/N=C/c1cc(Br)ccc1O)c1ccncc1 | inactive
O=C(N/N=C/c1cc(I)cc(I)c1O)c1cc(Cl)cc(Cl)c1 | inactive
COc1ccc(Br)c(/C=N/NC(=O)c2snnc2C)c1O | inactive
COc1cccc(C(=O)N/N=C/c2cccc(F)c2O)c1 | inactive
COc1cc(C(=O)N/N=C/c2ccc(O)c(O)c2O)cc(OC)c1OC | inactive

Test system: Yersinia pseudotuberculosis
Test: Antibacterial activity against Yersinia pseudotuberculosis expressing pIB102 at 50 uM after 23 hrs by broth dilution assay
Assay type: functional, organism-based
Conditions: not given
Outline: (§4)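 Wild-type pIB102 grown overnight in LB at room temperature, diluted to OD600 = 0.1 in LB with 2.5 mM CaCl2. Compound added from DMSO stock to final 50 and 100 µM. Incubated at 37 °C with absorbance at 595 nm read over 23 h.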

SMILES | Activity
O=C(N/N=C/c1cc(Br)ccc1O)c1ccncc1 | inactive
O=C(N/N=C/c1cc(I)cc(I)c1O)c1cc(Cl)cc(Cl)c1 | inactive
COc1ccc(Br)c(/C=N/NC(=O)c2snnc2C)c1O | inactive
COc1cccc(C(=O)N/N=C/c2cccc(F)c2O)c1 | inactive
COc1cc(C(=O)N/N=C/c2ccc(O)c(O)c2O)cc(OC)c1OC | inactive

Molecular target: Tyrosine-protein phosphatase YopH (Yersinia pseudotuberculosis serotype I (strain IP32953)) (UniProt P08538)
Test: Inhibition of YopH in Yersinia pseudotuberculosis YPIII expressing yopE-luxAB treated 3 hrs before substrate addition measured after 15 mins by microplate reader
Conditions: not given
Outline: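 Same calcium-depleted YPIII pIB102 cultures and compound exposure (1 h room temperature, then 2 h 37 °C). An aliquot of the bacterial suspension was mixed with 25 mM p-nitrophenyl phosphate, 40 mM MES pH 5.0, 1.6 mM DTT. Incubated 15 min at 37 °C, quenched with 1 M NaOH, absorbance read at 405 nm. Triplicates, repeated at least three times.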

Sequence of Tyrosine-protein phosphatase YopH (Yersinia pseudotuberculosis serotype I (strain IP32953)) (P08538 whole entry): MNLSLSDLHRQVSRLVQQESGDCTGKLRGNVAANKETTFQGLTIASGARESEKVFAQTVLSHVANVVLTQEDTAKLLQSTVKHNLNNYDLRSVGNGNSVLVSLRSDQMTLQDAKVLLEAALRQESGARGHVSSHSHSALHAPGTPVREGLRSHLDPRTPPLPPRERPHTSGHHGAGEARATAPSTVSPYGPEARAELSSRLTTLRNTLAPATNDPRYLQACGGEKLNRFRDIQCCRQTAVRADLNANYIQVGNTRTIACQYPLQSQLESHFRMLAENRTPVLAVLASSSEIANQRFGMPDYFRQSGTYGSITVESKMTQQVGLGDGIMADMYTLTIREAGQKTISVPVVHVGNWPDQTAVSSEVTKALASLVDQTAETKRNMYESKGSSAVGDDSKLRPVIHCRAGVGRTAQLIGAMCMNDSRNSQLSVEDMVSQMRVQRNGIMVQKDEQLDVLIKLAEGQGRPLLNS

SMILES | inhibition
O=C(N/N=C/c1cc(I)cc(I)c1O)c1cc(Cl)cc(Cl)c1 | inactive
COc1cc(C(=O)N/N=C/c2ccc(O)c(O)c2O)cc(OC)c1OC | inactive

Test system: Yersinia pseudotuberculosis YPIII
Test: Inhibition of T3S in Yersinia pseudotuberculosis YPIII expressing yopE-luxAB at 3.13 uM after 3 hrs by luciferase reporter gene assay
Conditions: not given
Outline: as §1

SMILES | inhibition
O=C(N/N=C/c1cc(Br)ccc1O)c1ccncc1 | 14%
O=C(N/N=C/c1cc(I)cc(I)c1O)c1cc(Cl)cc(Cl)c1 | 12%
COc1ccc(Br)c(/C=N/NC(=O)c2snnc2C)c1O | 14%
COc1cccc(C(=O)N/N=C/c2cccc(F)c2O)c1 | 7%
COc1cc(C(=O)N/N=C/c2ccc(O)c(O)c2O)cc(OC)c1OC | 11%

Test system: J774
Test: Cytotoxicity against mouse J774 cells at 25 to 100 uM after 14 hrs using calcein AM staining by fluorescence microscopy
Assay type: cell-based
Conditions: j774, 14 h
Outline: as §2

SMILES | Activity
O=C(N/N=C/c1cc(Br)ccc1O)c1ccncc1 | Non-toxic
COc1cccc(C(=O)N/N=C/c2cccc(F)c2O)c1 | Non-toxic

Test system: Yersinia pseudotuberculosis
Test: Antibacterial activity against Yersinia pseudotuberculosis expressing pIB102 infected in mouse J774 cells assessed as inhibition of bacteria-induced cell death at 50 uM after 14 hrs using calcein AM staining by fluorescence microscopy
Assay type: functional, organism-based
Conditions: not given
Outline: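 J774A macrophages (4 × 10^4 cells/well) grown 24 h in DMEM/10% FCS/gentamicin. Wild-type pIB102 grown in LB plus kanamycin overnight at room temperature, diluted 1/10 in DMEM, shaken 1 h at room temperature then 2 h at 37 °C. Added at OD600 = 0.002 with compound (25, 50, 100 µM final; DMSO <0.5%). Incubated 14 h, 37 °C, 5% CO2. CalceinAM 40 min, fluorescence 485/535 nm; uninfected cells = 100% viability.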

SMILES | inhibition
O=C(N/N=C/c1cc(Br)ccc1O)c1ccncc1 | Active
COc1cccc(C(=O)N/N=C/c2cccc(F)c2O)c1 | Active

Test system: Escherichia coli
Test: Antibacterial activity against Escherichia coli DH5[alpha] at 50 uM after 23 hrs by broth dilution assay
Assay type: functional, organism-based
Conditions: not given
Outline: as §3

SMILES | Activity
O=C(N/N=C/c1cc(Br)ccc1O)c1ccncc1 | inactive
O=C(N/N=C/c1cc(I)cc(I)c1O)c1cc(Cl)cc(Cl)c1 | inactive
COc1ccc(Br)c(/C=N/NC(=O)c2snnc2C)c1O | inactive
COc1cccc(C(=O)N/N=C/c2cccc(F)c2O)c1 | inactive
COc1cc(C(=O)N/N=C/c2ccc(O)c(O)c2O)cc(OC)c1OC | inactive

Test system: Yersinia pseudotuberculosis YPIII
Test: Inhibition of T3S in Yersinia pseudotuberculosis YPIII expressing yopE-luxAB at 25 uM after 3 hrs by luciferase reporter gene assay
Conditions: not given
Outline: as §1

SMILES | inhibition
O=C(N/N=C/c1cc(Br)ccc1O)c1ccncc1 | 43%
O=C(N/N=C/c1cc(I)cc(I)c1O)c1cc(Cl)cc(Cl)c1 | 23%
COc1ccc(Br)c(/C=N/NC(=O)c2snnc2C)c1O | 34%
COc1cccc(C(=O)N/N=C/c2cccc(F)c2O)c1 | 17%
COc1cc(C(=O)N/N=C/c2ccc(O)c(O)c2O)cc(OC)c1OC | 31%

Test system: Yersinia pseudotuberculosis
Test: Antibacterial activity against Yersinia pseudotuberculosis expressing pIB102 at 100 uM after 23 hrs by broth dilution assay
Assay type: functional, organism-based
Conditions: not given
Outline: as §4

SMILES | Activity
O=C(N/N=C/c1cc(Br)ccc1O)c1ccncc1 | inactive
O=C(N/N=C/c1cc(I)cc(I)c1O)c1cc(Cl)cc(Cl)c1 | inactive
COc1ccc(Br)c(/C=N/NC(=O)c2snnc2C)c1O | inactive
COc1cccc(C(=O)N/N=C/c2cccc(F)c2O)c1 | inactive
COc1cc(C(=O)N/N=C/c2ccc(O)c(O)c2O)cc(OC)c1OC | inactive

Test system: not listed separately
Test: Aqueous solubility at 200 uM
Assay type: physicochemical
Conditions: buffer

SMILES | solubility
O=C(N/N=C/c1cc(I)cc(I)c1O)c1cc(Cl)cc(Cl)c1 | Insoluble
COc1ccc(Br)c(/C=N/NC(=O)c2snnc2C)c1O | Insoluble

Test system: Yersinia pseudotuberculosis YPIII
Test: Inhibition of T3S in Yersinia pseudotuberculosis YPIII expressing yopE-luxAB at 200 uM after 3 hrs by luciferase reporter gene assay
Conditions: not given
Outline: as §1

SMILES | inhibition
O=C(N/N=C/c1cc(Br)ccc1O)c1ccncc1 | 98%
COc1cccc(C(=O)N/N=C/c2cccc(F)c2O)c1 | 74%
COc1cc(C(=O)N/N=C/c2ccc(O)c(O)c2O)cc(OC)c1OC | 62%

Test system: Yersinia pseudotuberculosis YPIII
Test: Inhibition of T3S in Yersinia pseudotuberculosis YPIII expressing yopE-luxAB at 50 uM after 3 hrs by luciferase reporter gene assay
Conditions: not given
Outline: as §1

SMILES | inhibition
O=C(N/N=C/c1cc(Br)ccc1O)c1ccncc1 | 87%
O=C(N/N=C/c1cc(I)cc(I)c1O)c1cc(Cl)cc(Cl)c1 | 26%
COc1ccc(Br)c(/C=N/NC(=O)c2snnc2C)c1O | 60%
COc1cccc(C(=O)N/N=C/c2cccc(F)c2O)c1 | 45%
COc1cc(C(=O)N/N=C/c2ccc(O)c(O)c2O)cc(OC)c1OC | 50%
